The target in test [1] is Dihydroorotate dehydrogenase (quinone), mitochondrial (Homo sapiens, UniProt Q02127). Briefly: In vitro inhibitory activity against human dihydroorotate dehydrogenase (DHODH).
The subject of a further test is Jurkat. Briefly: In vitro inhibitory activity against Jurkat cell proliferation. It counts as functional, cell-based. As to conditions: Homo sapiens. Put shortly: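 Human Jurkat T cells kept in FCS-supplemented RPMI; 5 × 10⁴ cells/well cultured 2 days in 200 μL RPMI with test compound. Proliferation read as [³H]thymidine incorporation at the end of culture.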
The species named for test [2] is Mus musculus. The experiment in a line: In vitro inhibitory activity against mouse mixed lymphocyte reaction (MLR). It counts as functional. Put shortly:
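Equal numbers of C57Bl/6 (H-2^b) and CBA/2 (H-2^k) spleen cells mixed; 4 × 10⁵ cells/well with serial dilutions (DMSO/water) in 200 μL complete RPMI, 4 days, 37 °C, 5% CO₂. Proliferation by [³H]thymidine incorporation.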

The species named for test [3] is Mus musculus. The experiment in a line: In vitro inhibitory activity against murine antibody response to T-cell independent B-cell antigen TNP-LPS (type I). It counts as functional. Put shortly:
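C57Bl/6 nu/nu and C57Bl/6 spleen cells, 2 × 10⁵/well in duplicate, IMDM-ATL + 10% FCS with serial drug dilutions and optimal TNP-LPS, 4 days at 37 °C. Pooled supernatants went to ELISA on BSA-DNP plates, developed with biotin anti-mouse IgM, streptavidin-alkaline phosphatase and pNPP, read at 405/490 nm. % inhibition was taken relative to unstimulated (low) and stimulated (high) controls.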

pIC50: −log10 of the molar value.

Sequence of Dihydroorotate dehydrogenase (quinone), mitochondrial (Q02127 whole entry): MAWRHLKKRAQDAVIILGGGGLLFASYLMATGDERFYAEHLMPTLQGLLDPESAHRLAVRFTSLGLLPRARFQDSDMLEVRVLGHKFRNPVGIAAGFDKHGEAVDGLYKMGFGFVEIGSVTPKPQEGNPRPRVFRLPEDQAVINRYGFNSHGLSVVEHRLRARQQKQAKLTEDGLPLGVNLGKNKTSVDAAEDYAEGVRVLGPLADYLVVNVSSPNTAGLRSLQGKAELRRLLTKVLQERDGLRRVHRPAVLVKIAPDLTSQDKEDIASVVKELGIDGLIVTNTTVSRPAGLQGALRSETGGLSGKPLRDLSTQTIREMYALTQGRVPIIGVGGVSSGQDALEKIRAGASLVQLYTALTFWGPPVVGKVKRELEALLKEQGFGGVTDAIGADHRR

For the compound `Cc1n[nH]c(Nc2ccc(C(C)(C)C)cc2)c1C#N`, the negative logarithm of the IC50 (pIC50) in test [1] is 5.44; in the test on Jurkat, 4.91; in the test listed under Mus musculus [2] it was 5.12; in the test filed under Mus musculus [3], 4.51.
The matching figures for `Cc1n[nH]c(Nc2ccccc2)c1C#N`: less than 4.30, less than 4.30, less than 4.30 and less than 4.30.
Regarding `N#Cc1c(Nc2ccc(C(F)(F)F)cc2)n[nH]c1O`, the pIC50 (in test [1]; in the test listed under Mus musculus [3]) was less than 4.30 each time.
For `Cc1nn(C)c(Nc2ccc(C(F)(F)F)cc2)c1C#N`, the pIC50 in test [1] was less than 4.30; in the test with Jurkat, 4.33; in the test filed under Mus musculus [2], 4.79; in the test listed under Mus musculus [3], 4.64.
For `CCOC(=O)c1c(C)n[nH]c1Nc1ccc(C(F)(F)F)cc1`, the pIC50 in test [1] was less than 4.30; in the test listed under Mus musculus [3], 4.62.
On to `Cc1n[nH]c(Nc2ccc(C(F)(F)F)cc2)c1C#N`, for which the negative logarithm of the IC50 (pIC50) was 5.59 in test [1], less than 4.30 in the test on Jurkat, 5.68 in the test listed under Mus musculus [2] and 5.28 in the test listed under Mus musculus [3].
As for `Cc1n[nH]c(Nc2ccc(C(F)(F)F)c(Br)c2)c1C#N`, the figures for the pIC50 (in test [1]; in the test filed under Mus musculus [3]) were less than 4.30 and 4.68, respectively.
The matching figures for `Cc1n[nH]c(Nc2ccc(N)cc2)c1C#N`: less than 4.30 and less than 4.30.
For the compound `C/C(=N\N)c1c(C)n[nH]c1Nc1ccc(C(F)(F)F)cc1`, the pIC50 in test [1] was less than 4.30; in the test with Jurkat, 4.39; in the test listed under Mus musculus [2] it was 4.69; in the test filed under Mus musculus [3], 4.76.
Turning to `N#Cc1c(-c2ccccc2)n[nH]c1Nc1ccc(C(F)(F)F)cc1`, the pIC50 in test [1] was less than 4.30; in the test listed under Mus musculus [3], 4.49.
Turning to `Cc1n[nH]c(Nc2ccc(OC(F)(F)F)cc2)c1C#N`, the pIC50 in test [1] was 6.30; in the test on Jurkat it was 4.79; in the test listed under Mus musculus [2], 6.35; in the test filed under Mus musculus [3] it was 4.70.
Consider `N#Cc1c(-c2cccnc2)n[nH]c1Nc1ccc(C(F)(F)F)cc1`, for which the pIC50 is less than 4.30 in test [1] and 4.57 in the test listed under Mus musculus [3].
The matching figures for `Cc1n[nH]c(Nc2c(F)cc(F)cc2F)c1C#N`: 4.65 and 4.46.
In the case of `Cc1oncc1C(=O)Nc1ccc(C(F)(F)F)cc1` [LEFLUNOMIDE], the pIC50 in the test on Jurkat was 4.38; in the test filed under Mus musculus [2], 5.13; in the test listed under Mus musculus [3] it was 5.29.
For `Cc1n[nH]c(N(C)c2ccc(C(F)(F)F)cc2)c1C#N`, the pIC50 was less than 4.30 in test [1], less than 4.30 in the test with Jurkat, 4.63 in the test listed under Mus musculus [2] and 4.72 in the test listed under Mus musculus [3].
With `CC(C)(C)c1[nH]nc(Nc2ccc(C(F)(F)F)cc2)c1C#N`, the pIC50 in test [1] was less than 4.30; in the test on Jurkat, less than 4.30; in the test listed under Mus musculus [2], 5.28; in the test filed under Mus musculus [3], 5.24.
Regarding `CCNc1[nH]nc(Nc2ccc(C(F)(F)F)cc2)c1C#N`, the pIC50 in test [1] was less than 4.30; with Jurkat, 4.41; in the test filed under Mus musculus [2], 5.12; in the test filed under Mus musculus [3] it was 4.77.
`C/C=C/C[C@@H](C)[C@@H](O)[C@H]1C(=O)N[C@@H](CC)C(=O)N(C)CC(=O)N(C)[C@@H](CC(C)C)C(=O)N[C@@H](C(C)C)C(=O)N(C)[C@@H](CC(C)C)C(=O)N[C@@H](C)C(=O)N[C@H](C)C(=O)N(C)[C@@H](CC(C)C)C(=O)N(C)[C@@H](CC(C)C)C(=O)N(C)[C@@H](C(C)C)C(=O)N1C` [CYCLOSPORINE] showed a negative logarithm of the IC50 (pIC50) with Jurkat of less than 5.00.
Consider `FC(F)(F)c1ccc(Nc2[nH]nc3c2CCCC3)cc1`, for which the pIC50 in test [1] is 5.21; in the test on Jurkat, 4.51; in the test listed under Mus musculus [2], 5.47; in the test listed under Mus musculus [3] it was 4.86.
On to `Cc1n[nH]c(Nc2ccc(F)cc2)c1C#N`, for which the pIC50 was 4.71 in test [1], less than 4.30 in the test with Jurkat, 5.13 in the test filed under Mus musculus [2] and 5.04 in the test listed under Mus musculus [3].
For the compound `Cc1n[nH]c(Nc2ccc([N+](=O)[O-])cc2)c1C#N`, the pIC50 was 5.05 in test [1], less than 4.30 in the test on Jurkat, 5.37 in the test filed under Mus musculus [2] and 5.19 in the test listed under Mus musculus [3].
The matching figures for `CC(C)c1n[nH]c(Nc2ccc(C(F)(F)F)cc2)c1C#N`: 5.40, less than 4.30, 5.51 and 5.33.
For the compound `Cc1n[nH]c(Nc2ccc(C(F)(F)F)cc2)c1-c1ccccc1`, the figures for the pIC50 (in test [1]; in the test filed under Mus musculus [3]) were less than 4.30 and 4.53, respectively.
Consider `Cc1n[nH]c(NCc2ccc(C(F)(F)F)cc2)c1C#N`, for which the pIC50 in test [1] is less than 4.30; in the test on Jurkat, less than 4.30; in the test filed under Mus musculus [2] it was 4.39; in the test filed under Mus musculus [3], 4.77.
Turning to `Cc1n[nH]c(Nc2ccc(C#N)cc2)c1C#N`, the pIC50 in test [1] was 5.49; in the test with Jurkat it was less than 4.30; in the test listed under Mus musculus [2], 5.22; in the test listed under Mus musculus [3], 4.94.
Turning to `N#Cc1c(-c2cccs2)n[nH]c1Nc1ccc(C(F)(F)F)cc1`, the pIC50 (in test [1]; in the test listed under Mus musculus [3]) was less than 4.30 in each case.
On to `Cc1ccc(Nc2[nH]nc(C)c2C#N)cc1`, for which the pIC50 in test [1] is 4.92; in the test listed under Mus musculus [3], less than 4.30.
The matching figures for `Cc1n[nH]c(Nc2ccccc2C(F)(F)F)c1C#N`: less than 4.30 and less than 4.30.
With `Cc1n[nH]c(Nc2cc(C(F)(F)F)cc(C(F)(F)F)c2)c1C#N`, the negative-log IC50 (pIC50) in test [1] is less than 4.30; with Jurkat, 4.79; in the test filed under Mus musculus [2] it was 5.17; in the test filed under Mus musculus [3], 4.55.
On to `N#Cc1c(-c2ccco2)n[nH]c1Nc1ccc(C(F)(F)F)cc1`, for which the pIC50 (in test [1]; in the test listed under Mus musculus [3]) was less than 4.30 throughout.
Turning to `Cc1n[nH]c(Nc2ccc(C(F)(F)F)cc2)c1C`, the negative logarithm of the IC50 (pIC50) in test [1] was 4.65; in the test with Jurkat, 4.37; in the test listed under Mus musculus [2] it was 4.73; in the test filed under Mus musculus [3] it was 4.84.
On to `O=C1CCCc2n[nH]c(Nc3ccc(C(F)(F)F)cc3)c21`, for which the pIC50 was 5.19 in test [1], 4.75 in the test on Jurkat, 5.07 in the test filed under Mus musculus [2] and 4.78 in the test listed under Mus musculus [3].
On to `Cc1n[nH]c(Nc2cccc(C(F)(F)F)c2)c1C#N`, for which the pIC50 (in test [1]; in the test listed under Mus musculus [3]) was less than 4.30 each time.
In the case of `Cc1n[nH]c(Nc2ccc(C(F)(F)F)cc2)c1CO`, the pIC50 in test [1] was 5.57; in the test filed under Mus musculus [3], 4.67.
In the case of `N#Cc1c(C2CCCC2)n[nH]c1Nc1ccc(C(F)(F)F)cc1`, the pIC50 in test [1] is less than 4.30; with Jurkat, 4.50; in the test filed under Mus musculus [2], 5.54; in the test filed under Mus musculus [3] it was 4.65.
The matching figures for `Cc1cc(Nc2ccc(C(F)(F)F)cc2)[nH]n1`: 4.78, less than 4.30, 4.78 and 4.58.
The matching figures for `N#Cc1c(Nc2ccc(C(F)(F)F)cc2)n[nH]c1N`: less than 4.30, less than 4.30, 5.43 and 4.83.
The matching figures for `N#Cc1c(-c2ccncc2)n[nH]c1Nc1ccc(C(F)(F)F)cc1`: less than 4.30, 4.97, 5.44 and 4.87.

Usually pIC50 stands for the IC50 on a negative log10 scale, so that one unit is a factor of ten. A high value points to a low IC50.
